Test results as given in ChEMBL document CHEMBL1128740, “[(Alkylamino)methyl]acrylophenones: potent and selective inhibitors of the epidermal growth factor receptor protein tyrosine kinase” (J Med Chem, 1995).

Legend:
Balb/MK = experiment: Tested for antiproliferative activity using mouse epidermal keratinocytes cell line (BALB/MK); format: functional, cell-based
In short: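 BALB/MK mouse epidermal keratinocytes, which depend on EGF to proliferate. Compounds were kept as 10 mM DMSO stocks and freshly diluted. They were added 24 h after plating, at a final DMSO concentration of 0.5%. Growth was read by methylene blue staining after 3–5 days, and IC50 was determined.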

[1] = biological target: Epidermal growth factor receptor (Homo sapiens, UniProt P00533); experiment: In vitro inhibition of the Epidermal growth factor receptor activity in A431 membranes
Chain of Epidermal growth factor receptor (P00533 whole entry): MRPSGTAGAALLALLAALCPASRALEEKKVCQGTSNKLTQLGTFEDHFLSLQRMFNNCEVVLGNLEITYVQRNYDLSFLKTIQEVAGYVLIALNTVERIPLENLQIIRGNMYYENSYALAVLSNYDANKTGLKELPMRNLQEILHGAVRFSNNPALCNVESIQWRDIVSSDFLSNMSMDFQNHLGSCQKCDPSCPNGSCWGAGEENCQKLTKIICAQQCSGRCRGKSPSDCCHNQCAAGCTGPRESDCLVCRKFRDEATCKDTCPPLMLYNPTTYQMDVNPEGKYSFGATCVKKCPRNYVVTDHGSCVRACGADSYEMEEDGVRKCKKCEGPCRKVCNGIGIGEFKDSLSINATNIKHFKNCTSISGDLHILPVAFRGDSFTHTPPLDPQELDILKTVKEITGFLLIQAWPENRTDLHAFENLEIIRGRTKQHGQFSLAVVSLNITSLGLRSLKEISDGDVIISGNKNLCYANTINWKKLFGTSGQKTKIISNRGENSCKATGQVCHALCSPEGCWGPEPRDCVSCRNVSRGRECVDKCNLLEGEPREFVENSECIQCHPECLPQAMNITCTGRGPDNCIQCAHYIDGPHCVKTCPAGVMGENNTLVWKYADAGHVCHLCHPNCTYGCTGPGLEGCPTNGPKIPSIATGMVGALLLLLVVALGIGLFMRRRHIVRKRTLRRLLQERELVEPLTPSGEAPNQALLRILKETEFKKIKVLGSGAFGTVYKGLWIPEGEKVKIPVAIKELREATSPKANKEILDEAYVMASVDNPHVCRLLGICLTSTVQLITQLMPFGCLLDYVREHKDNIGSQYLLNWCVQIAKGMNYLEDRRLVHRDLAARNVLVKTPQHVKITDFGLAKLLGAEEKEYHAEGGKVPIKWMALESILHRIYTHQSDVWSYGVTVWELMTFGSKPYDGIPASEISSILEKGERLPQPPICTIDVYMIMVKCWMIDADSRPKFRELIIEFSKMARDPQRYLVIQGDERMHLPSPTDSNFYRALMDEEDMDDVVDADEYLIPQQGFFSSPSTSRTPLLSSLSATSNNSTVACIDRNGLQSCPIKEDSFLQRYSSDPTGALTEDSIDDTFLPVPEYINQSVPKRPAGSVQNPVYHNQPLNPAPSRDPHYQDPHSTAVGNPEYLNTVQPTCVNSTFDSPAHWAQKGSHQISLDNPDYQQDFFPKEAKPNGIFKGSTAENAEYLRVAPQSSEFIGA

[2] = In vitro inhibition of the Protein kinase C tyrosine kinase activity in A431 membranes; format: cell membranes
[3] = biological target: Proto-oncogene tyrosine-protein kinase Src (Homo sapiens, UniProt P12931); experiment: In vitro inhibition of the c-src tyrosine kinase activity in A431 membranes using angiotensin II as phosphate acceptor as substrate; format: cell membranes
Chain of Proto-oncogene tyrosine-protein kinase Src (P12931 2-536 limits assumed): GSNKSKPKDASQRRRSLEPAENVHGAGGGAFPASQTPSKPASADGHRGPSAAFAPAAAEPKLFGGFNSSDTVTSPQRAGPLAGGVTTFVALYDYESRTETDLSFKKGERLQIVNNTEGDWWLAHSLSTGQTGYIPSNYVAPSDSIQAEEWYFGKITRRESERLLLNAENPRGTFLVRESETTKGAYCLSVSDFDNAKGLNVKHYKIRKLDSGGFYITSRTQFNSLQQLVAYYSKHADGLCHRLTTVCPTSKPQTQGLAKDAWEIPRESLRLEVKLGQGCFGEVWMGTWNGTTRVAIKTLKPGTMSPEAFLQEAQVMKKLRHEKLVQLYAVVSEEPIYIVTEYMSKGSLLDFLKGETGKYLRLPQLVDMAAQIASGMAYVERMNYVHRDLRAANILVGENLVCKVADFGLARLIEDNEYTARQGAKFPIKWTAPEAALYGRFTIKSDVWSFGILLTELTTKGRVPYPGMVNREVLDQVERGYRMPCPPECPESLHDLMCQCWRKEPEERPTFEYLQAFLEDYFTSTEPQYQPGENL

A431 (Homo sapiens) = experiment: Inhibition of EGF-dependent tyrosine phosphorylation in A431 cells.
[4] = biological target: v-abl tyrosine kinase (Abelson murine leukemia virus) (UniProt P00521); experiment: In vitro inhibition of the v-abl tyrosine kinase activity using purified v-abl kinase
Chain of v-abl tyrosine kinase (Abelson murine leukemia virus) (P00521 whole entry, looked up): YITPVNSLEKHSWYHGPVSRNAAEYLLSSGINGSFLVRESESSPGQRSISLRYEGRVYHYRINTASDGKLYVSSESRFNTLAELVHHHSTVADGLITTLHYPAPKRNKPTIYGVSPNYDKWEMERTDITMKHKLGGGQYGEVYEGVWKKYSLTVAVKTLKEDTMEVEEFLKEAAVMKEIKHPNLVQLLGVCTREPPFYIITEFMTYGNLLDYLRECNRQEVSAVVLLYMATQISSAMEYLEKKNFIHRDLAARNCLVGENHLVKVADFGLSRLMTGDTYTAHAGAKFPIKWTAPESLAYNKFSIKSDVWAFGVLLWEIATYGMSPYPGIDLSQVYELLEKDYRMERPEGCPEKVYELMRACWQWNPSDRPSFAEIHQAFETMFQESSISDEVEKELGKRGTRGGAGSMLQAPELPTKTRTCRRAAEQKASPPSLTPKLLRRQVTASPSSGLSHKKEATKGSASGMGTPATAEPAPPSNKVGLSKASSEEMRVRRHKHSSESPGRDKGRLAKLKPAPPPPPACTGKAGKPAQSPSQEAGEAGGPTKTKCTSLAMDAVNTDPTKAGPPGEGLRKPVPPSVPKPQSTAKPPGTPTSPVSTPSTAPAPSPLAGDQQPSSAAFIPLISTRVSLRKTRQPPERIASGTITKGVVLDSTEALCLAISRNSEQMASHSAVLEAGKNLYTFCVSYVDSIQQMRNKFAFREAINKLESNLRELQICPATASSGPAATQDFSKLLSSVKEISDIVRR

Mus musculus = experiment: Inhibition of EGF-dependent tyrosine phosphorylation in xenografts of the BT-20 tumor in nude mice.; format: functional, organism-based

| IC50 [1] [µM] | IC50 [2] [µM] | IC50 [3] [µM] | IC50 (A431 (Homo sapiens)) [µM] | IC50 [4] [µM] | IC50 (Mus musculus) [µM] | Compound | IC50 (Balb/MK) [µM] |
| --- | --- | --- | --- | --- | --- | --- | --- |
| 8.8 | > 100 | > 100 | 25 | > 50 |  | CN(C)CC(CSCCN)C(=O)c1ccc(OCc2ccccc2)cc1 (configuration not stated) | 4.1 |
| 1.1 | 140 | > 100 | > 100 | > 100 |  | C=C(CN1CCCCC1)C(=O)c1ccc(OCc2ccccc2)cc1 | 3.5 |
| 5.6 | 500 | > 100 |  | > 100 | > 100 | C=C(CN(C)C)C(=O)c1ccccc1 | 9.3 |
| 1.1 | 110 | > 100 | 100 | > 100 |  | C=C(CN1CCOCC1)C(=O)c1ccc(OCc2ccccc2)cc1 | 1.8 |
| 0.7 | 180 | > 50 |  | 70 |  | C=C(CN(C)C)C(=O)c1ccc(OS(=O)(=O)c2ccc(C(=O)N(C)C)cc2)cc1 | 2.8 |
| 1.8 | > 500 | > 100 | 100 | > 100 |  | O=C(CCN1CCCCC1)c1ccc(OCc2ccccc2)cc1 | 25.6 |
| 1.5 | > 100 | > 100 | > 100 | > 100 |  | CN(C)CCC(=O)c1ccc(OCc2ccccc2)cc1 | 46.2 |
| 1.5 | 420 | > 100 | > 100 | > 100 |  | O=C(CCN1CCOCC1)c1ccc(OCc2ccccc2)cc1 | 33.9 |
| 1.5 | 310 | > 100 | > 100 | > 100 |  | C=C(CN1CCNCC1)C(=O)c1ccc(OCc2ccccc2)cc1 | 0.95 |
|  | 215 | > 100 |  | > 100 |  | C=C(CN(C)C)C(=O)c1ccc(OCc2ccccc2)cc1 | 6.1 |
| 0.23 | > 500 | > 100 | 100 | 50 |  | C=C(CN(C)C)C(=O)c1ccc(OS(=O)(=O)c2ccc(C(=O)O)cc2)cc1 | > 50 |
| 0.3 | > 500 | > 100 | > 100 | > 100 |  | CCOC(=O)C1CCN(CCC(=O)c2ccc(OCc3ccccc3)cc2)CC1 | 40.2 |
|  | 140 |  |  |  |  | C=C(CN(C)C)C(=O)c1ccc(OS(=O)(=O)c2ccc(C(=O)O)c(O)c2)cc1 | > 50 |
| 3.9 | > 500 | > 100 | 50 | > 100 |  | CN(C)CC(CNNC(N)=O)C(=O)c1ccc(OCc2ccccc2)cc1 (configuration not stated) | 2 |
| 8.8 | > 500 | > 100 | 25 | > 100 |  | COC(=O)c1ccccc1SCC(CN(C)C)C(=O)c1ccc(OCc2ccccc2)cc1 (configuration not stated) | 1.24 |
| > 100 |  |  | > 100 | > 100 |  | CN(C)CCCC(=O)c1ccc(OCc2ccccc2)cc1 | > 50 |
| 0.36 | 500 | > 50 | 50 | > 100 |  | CN(C)CCC(=O)c1ccc(OCc2ccccc2)c(O)c1 | 9.3 |
| 100 |  |  | 100 |  |  | CC(CN(C)C)C(=O)c1ccc(OS(=O)(=O)c2ccc(C(=O)O)cc2)cc1 (configuration not stated) | > 50 |
| 2.1 | > 500 | > 100 | 100 | > 100 |  | Cc1ccc(SCC(CN(C)C)C(=O)c2ccc(OCc3ccccc3)cc2)cc1C (configuration not stated) | 1.21 |
| 0.67 | 86 | 50 | > 100 | > 50 |  | C=C(CN(C)C)C(=O)c1ccc(OCc2ccccc2)c(O)c1 | 3.3 |
| 7.3 | > 500 | > 50 | 100 | > 50 |  | CN(C)CC(CSc1ccccc1)C(=O)c1ccc(OCc2ccccc2)cc1 (configuration not stated) | 1.6 |
|  | 15 | 75 |  | 10 |  | O=c1c(-c2ccc(O)cc2)coc2cc(O)cc(O)c12 [GENISTEIN] |  |
